Assay [1] in a line: SK-BR-3 cell growth inhibitors, pilot screen, 24 h, human (AID 572;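 active = viability at or below 10% of carrier control in both of two separate runs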;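 note: compound exposure lasted between 18 and 24 h rather than exactly 24 h; 100% = carrier-treated control wells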). Conditions: SK-BR-3 viability, CellTiter-Glo luminescence, at 10 µM, stronger effect = lower value. (In general: Cellular ATP, detected with luciferase, serves as a proxy for viable cell number.)
The nature of assay [2]: HUVEC growth inhibition – cell-based, human, primary screen (AID 575;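 active = viability at or below 30% in both replicate assays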;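 note: 100% = median of untreated cell wells with 0.1% DMSO on each plate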). Conditions: HUVEC proliferation, CellTiter-Glo luminescence, 72 h; at 10 µM; stronger effect = lower value. The method in brief: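 System – primary HUVEC, no more than 12 passages · Medium – Low-serum (2% FBS) EBM, supplemented · Times – 72 h exposure, 37 °C, 5% CO2, 30 min RT equilibration · Measured by – luminescent ATP assay · Read-out – % viability relative to median vehicle-well signal on each plate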

Assay [3] in a line: growth inhibitors of H69AR lung tumor, primary screen, human, duplicate replicates (AID 580).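 Note: 100% = mean luminescence of untreated wells and 0% = no signal.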 Particulars: H69AR lung tumor cells viability, ATP luminescence, 72 h; at 10 µM; stronger effect = lower value.
Assay [4] is described as follows: reversal of MRP1-mediated doxorubicin resistance, pilot screen, H69AR cells, doxorubicin co-treatment (AID 601;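 active = viability loss from added drug above about 55%, and viability with drug at most 40%, in both replicates, limit read from the data, passing the limit was not always enough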). Conditions: CellTiter-Glo, 72 h, at 10 µM; for differential viability (reversal): stronger effect = higher value.
A short description of assay [5]: 384-well plate pilot, post-Golgi transport modulator project, inhibition of yeast transport mutant growth (AID 636; in the data active = inhibition above about 31%). Particulars: absorbance 615 nm, about 18 h, stronger effect = higher value.
Assay [6] can be described thus: growth suppression of yeast trafficking mutant, preliminary HTS, modulators of trafficking downstream of Golgi apparatus project, 1536-format plate, OD 615 nm (AID 637; in the data active = inhibition above about 30%). Particulars: yeast transport mutant growth, absorbance 615 nm, 18 h; stronger effect = higher value.
The mark [7] stands for this setting: H69AR cells + 2 uM doxorubicin, measured here: viability with 2 uM doxorubicin, stronger effect = lower value.
Setting [8] is: H69AR cells, compound alone cytotoxicity.

Calls of active or inactive are those of the source.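 Rule for the calls, unless noted: active = viability at or under a set limit in both replicates, limit being median viability minus 3 SD (cut at about 48% in these data, passing the limit was not always enough); inconclusive = at or under the limit in just one replicate; inactive = at or above the limit in both replicates.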

Consider `COC(=O)c1ccc(-c2ccco2)n1Cc1nc(-c2ccc(OC)c(OC)c2)oc1C`, for which the viability in assay [1] is 125% (inactive); in assay [2], 25.9% (active); in assay [3] it was 48.8% (active); in assay [4] (setting [7]), 57.2%; in assay [4] (setting [8]), 48.8%. The differential viability (reversal) in assay [4] (H69AR cells + 2 uM doxorubicin) was -8.4% (inactive). Moreover, the inhibition in assay [5] is -4.32% (inactive); in assay [6], 4.73% (inactive).
Regarding `COc1ccc(-n2ncc3c(NCc4cccs4)ncnc32)cc1`, the viability is 120% (inactive) in assay [1]; 90.5% (inactive) in assay [2]; 73.3% (inactive) in assay [3]; 55.8% in assay [4] (setting [7]); 73.3% in assay [4] (setting [8]). Further, the differential viability (reversal) in assay [4] (H69AR cells + 2 uM doxorubicin) was 17.6% (inactive). Also, the inhibition in assay [5] is -6.71% (inactive); in assay [6] it was -1.64% (inactive).
Regarding `CN(CCc1ccccn1)c1ncnc2[nH]ncc12`, the viability was 102% (inactive) in assay [1]; 116% (inactive) in assay [2]; 97.6% (inactive) in assay [3]; 87.6% in assay [4] (setting [7]); 97.6% in assay [4] (setting [8]). Further, the differential viability (reversal) in assay [4] (H69AR cells + 2 uM doxorubicin) is 9.97% (inactive). Further, the inhibition in assay [5] is -6.62% (inactive); in assay [6], -2.36% (inactive).
As for `CN(c1ccc(OCc2nnc(-c3ccccc3)o2)cc1)S(=O)(=O)c1ccccc1`, the viability in assay [1] was 99% (inactive); in assay [2] it was 96.6% (inactive); in assay [3], 82.9% (inactive); in assay [4] (setting [7]) it was 80.5%; in assay [4] (setting [8]), 82.9%. Besides, in assay [4] (H69AR cells + 2 uM doxorubicin), the differential viability (reversal) was 2.42% (inactive). In addition, the results for the inhibition in assay [5] and in assay [6] were -7.7% (inactive) and -5.45% (inactive), respectively.
For the compound `COc1ccc(NS(=O)(=O)c2ccc(N)cc2)nn1`, the viability in assay [1] is 91% (inactive); in assay [2], 100% (inactive); in assay [3], 104% (inactive); in assay [4] (setting [7]) it was 95.3%; in assay [4] (setting [8]), 104%. Moreover, the differential viability (reversal) in assay [4] (H69AR cells + 2 uM doxorubicin) was 8.44% (inactive). The inhibition was -0.78% (inactive) in assay [5] and 0% (inactive) in assay [6].
On to `O=c1oc2cc(O)ccc2c2oc3cc(O)ccc3c12`, for which the viability in assay [1] is 108% (inactive); in assay [2], 85.1% (inactive); in assay [3] it was 99.4% (inactive); in assay [4] (setting [7]), 92.8%; in assay [4] (setting [8]), 99.4%. In assay [4] (H69AR cells + 2 uM doxorubicin), the differential viability (reversal) was 6.57% (inactive). Moreover, the figures for the inhibition in assay [5] and in assay [6] were -5.19% (inactive) and 5.17% (inactive), respectively.
Regarding `CCOC(=O)n1c(=O)oc2cc(S(=O)(=O)N3CCCCC3)ccc21`, the viability in assay [1] was 97% (inactive); in assay [2] it was 112% (inactive); in assay [3], 90.2% (inactive); in assay [4] (setting [7]) it was 90.8%; in assay [4] (setting [8]), 90.2%. Further, the differential viability (reversal) in assay [4] (H69AR cells + 2 uM doxorubicin) is -0.62% (inactive). In addition, the values for the inhibition in assay [5] and in assay [6] were -4.27% (inactive) and -2.91% (inactive), respectively.
Take `O=S(=O)(Nn1cnnc1)c1ccccc1Cl`: the viability is 84% (inactive) in assay [1]; 109% (inactive) in assay [2]; 89.3% (inactive) in assay [3]; 92.7% in assay [4] (setting [7]); 89.3% in assay [4] (setting [8]). In addition, the differential viability (reversal) in assay [4] (H69AR cells + 2 uM doxorubicin) is -3.4% (inactive). Further, the inhibition in assay [5] is 4% (inactive); in assay [6], 7.09% (inactive).
On to `COc1ccccc1C1N(c2ccc(F)cc2)C(=O)C2CCCN21` (stereo unspecified), for which the viability in assay [1] was 102% (inactive); in assay [2], 111% (inactive); in assay [3] it was 108% (inactive); in assay [4] (setting [7]), 90.1%; in assay [4] (setting [8]) it was 108%. For the same compound, in assay [4] (H69AR cells + 2 uM doxorubicin), the differential viability (reversal) was 17.8% (inactive). Further, the inhibition in assay [5] was -5.07% (inactive); in assay [6] it was -1.27% (inactive).
As to `Cc1ccc(NC(=O)CSc2nnc(-c3ccc(S(=O)(=O)N4CCOCC4)cc3)n2C)cc1`, the viability in assay [1] was 102% (inactive); in assay [2], 104% (inactive); in assay [3], 98.4% (inactive); in assay [4] (setting [7]), 94.6%; in assay [4] (setting [8]), 98.4%. Besides, the differential viability (reversal) in assay [4] (H69AR cells + 2 uM doxorubicin) is 3.83% (inactive). In addition, the inhibition was -3.33% (inactive) in assay [5] and -1.64% (inactive) in assay [6].
As for `Cc1cccn2c(=O)c3cc(C#N)c(=NC(=O)c4ccncc4)n(Cc4ccco4)c3nc12`, the viability in assay [1] is 110% (inactive); in assay [2], 64.1% (inactive); in assay [3], 67% (inactive); in assay [4] (setting [7]) it was 51.7%; in assay [4] (setting [8]), 67%. In addition, the differential viability (reversal) in assay [4] (H69AR cells + 2 uM doxorubicin) was 15.3% (inactive). The inhibition is -1.58% (inactive) in assay [5] and 7.74% (inactive) in assay [6].
On to `CCNC(=O)CC1C(=O)N(c2ccccc2)C(=O)N1CCC(C)C` (stereo unspecified), for which the viability in assay [1] was 117% (inactive); in assay [2] it was 95.9% (inactive); in assay [3] it was 93.5% (inactive); in assay [4] (setting [7]), 79.6%; in assay [4] (setting [8]), 93.5%. Further, in assay [4] (H69AR cells + 2 uM doxorubicin), the differential viability (reversal) was 13.9% (inactive). In addition, the inhibition was -0.78% (inactive) in assay [5] and -0.82% (inactive) in assay [6].

The viability is a read-out of living cells in per cent, often relative to untreated cells. As usually defined, the inhibition is the relative decrease from the control value, in per cent.
